Compound activity as filed in PubChem BioAssay.
Sampled rows, rich in hits. Any-hit rate of the full collection: about 9.5%.
D1 mod: D1 dopamine receptor (human) allosteric modulation | P21728 | HEK293 D1, CRE-luciferase, dopamine EC30 potentiation; actives deviate in either direction | B-score at 10 µM | 58,000 tested, 5.9% active;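 active = luminescence count or its row- and column-corrected plate score outside the 99.7% band of the plate's sample wells, on either side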
Target sequence (P21728 whole entry, looked up): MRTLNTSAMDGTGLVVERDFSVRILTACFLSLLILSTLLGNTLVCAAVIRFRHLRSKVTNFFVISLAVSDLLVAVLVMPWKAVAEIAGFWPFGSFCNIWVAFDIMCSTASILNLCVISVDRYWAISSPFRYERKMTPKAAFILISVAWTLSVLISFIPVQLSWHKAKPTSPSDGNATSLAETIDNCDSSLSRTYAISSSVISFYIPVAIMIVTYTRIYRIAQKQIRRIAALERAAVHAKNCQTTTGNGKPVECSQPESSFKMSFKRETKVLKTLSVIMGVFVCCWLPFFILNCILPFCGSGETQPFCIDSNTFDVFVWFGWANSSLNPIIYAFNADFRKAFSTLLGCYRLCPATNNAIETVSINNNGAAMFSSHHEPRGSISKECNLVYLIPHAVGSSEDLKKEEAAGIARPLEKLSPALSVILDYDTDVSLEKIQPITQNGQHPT
Htt clearance: mutant huntingtin protein clearance | inhibition, % at 1.5 µM | AID 853 | 47,000 tested, 0.42% active | HeLa Exon1htt(103Q)mCFP, aggregate imaging; zero = plate's median compound well;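 active = inhibition of aggregate fluorescence above about 70%, also judged a hit by eye on the cell image, limit read from the data, passing the limit was not always enough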;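 note: cells exposed to compound for three days before fixation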
HEK293 NFkB inh: inhibitors of the PMA/ionomycin-induced NF-kB reporter in HEK293 cells | HEK-293 NF-kB luciferase reporter, luminescence | inhibition, % at 3 µM | 62,000 tested, 0.21% active | AID 465;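 active = inhibition above the mean of all tested compounds plus 3 SD, cut at about 40% in these data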;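 note: 0% = stimulated DMSO wells and 100% = 10 µM reference inhibitor 5653914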
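System – HEK-293 cells with stable firefly luciferase reporter driven by four HIV NF-kB elements · Doses – one dose, 3 µM · Schedule – 1 h compound pre-incubation, 16 h PMA/ionomycin at 37 °C · Technique – luminescence from luciferase substrate reagent · Measure – percent inhibition normalized per plate to DMSO and reference-inhibitor controls · Replicates – tested once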
Jurkat viability: cytotoxic compounds reducing Jurkat cell viability | 56,000 tested, 1.2% active | inhibition, % at 4 µM | Jurkat E6.1 viability, ATP luminescence, 48 h | AID 463;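 active = inhibition above the mean inhibition of all tested compounds plus 3 SD, cut at about 28% in these data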
M1 ag: M1 muscarinic receptor agonism; B-score at 10 µM; AID 626; CHO-M1 cells, Fluo-4 calcium fluorescence, agonist mode; stronger effect = higher value; 64,000 tested, 3% active;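 active = fluorescence rise, raw or as B-score row- and column-corrected plate score, outside the 99.7% band of its plate's samples, either direction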
M1 antagonist: M1 muscarinic receptor (rat) antagonism; B-score at 10 µM; CHO-M1 cells, Fluo-4 calcium, ACh EC80 antagonist mode; stronger effect = lower value; 64,000 tested, 3.4% active; P08482;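 active = calcium fluorescence response, raw or row-and-column corrected B-score, differing from the plate sample mean either way at a set confidence level, mostly lower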
D1 mod confirm: confirmation of human D1 dopamine receptor allosteric modulators; shares compounds with D1 mod; HEK293 D1 CRE-luciferase, dopamine EC30 potentiation; stronger effect = higher value; luminescence at 10 µM; 2,200 tested, 88% active; AID 642;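 active = luminescence in either of two replicates above the same-plate mean plus 3 SD of the low-dose dopamine control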
D1 no dopamine: D1 (human) signaling in absence of dopamine. 1,900 tested, 0.8% active. shares compounds with D1 mod. luminescence at 10 µM. HEK293 D1 CRE-luciferase, luminescence, no dopamine; stronger effect = higher value; in the data active = luminescence above about 3900
Isoprot counter: counter-screen for D1 modulators: isoproterenol response in HEK293 cells. 2,200 tested, 63% active. luminescence at 10 µM. shares compounds with D1 mod. HEK293 D1 CRE-luciferase, isoproterenol EC30 counter-screen; stronger effect = higher value. AID 647;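 active = luminescence in either replicate above plate mean of wells with a partly effective reference agonist dose plus 3 SD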;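 note: isoproterenol raises cAMP through native beta-adrenoceptor Gs so signal bypasses D1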
Active calls of the source: *; · = no result given.

SMILES | D1 mod | Htt clearance | HEK293 NFkB inh | Jurkat viability | M1 ag | M1 antagonist | D1 mod confirm | D1 no dopamine | Isoprot counter
COc1ccc(OC)c(/C=N/c2oc(-c3ccco3)c(-c3ccco3)c2C#N)c1 | 9.5* | -13.7 | 16.9 | -4.8 | -0.222 | -0.000242 | 16404* | 1712 | 2776
O=c1[nH][nH]c(-c2ccccc2)c1C=Nc1ccccc1Cl | · | -3.3 | · | · | · | · | · | · | ·
N#Cc1nc(-c2cccs2)oc1NCc1ccc(Cl)cc1 | 8.31* | · | 11.5 | 3.5 | -0.00973 | -0.268 | 9676* | 1684 | 3416*
COC(=O)c1c(-c2ccc(F)cc2)csc1NC(=O)c1ccco1 | 3.32* | 3.4 | · | · | -0.911 | 1.5 | 8568* | 1648 | 2716
CCOC(=O)C1CCN(c2c(NCCN3CCN(c4ccccc4)CC3)c(=O)c2=O)CC1 | -1.32 | -33.2 | -0.8 | -7.3 | -0.421 | 0.109 | · | · | ·
N=c1n(CCN2CCOCC2)c2ccccc2n1CC(O)COc1ccccc1 (stereo unspecified) | -2.06 | -23.0 | 20.6 | -0.9 | 1.2 | 0.821 | · | · | ·
CCOCCSc1nc2c(c(=O)[nH]c(=O)n2C)n1CCCc1ccccc1 | 5.59* | · | · | · | 0.875 | 0.108 | 12256* | 1704 | 3764*
CCc1nc(SCCO)c2oc3ccccc3c2n1 | 10.2* | 35.9 | -0.7 | -8.3 | -0.0694 | 0.384 | 17028* | · | 4752*
O=C1CC(c2ccc3c(c2)OCO3)c2cc3c(cc2N1)OCO3 (stereo unspecified) | · | · | 12.2 | · | 0 | 1.48 | · | · | ·
Cc1[nH]nc(SCC(=O)N2CCC(C)CC2)c1[N+](=O)[O-] | · | 18.0 | · | · | · | · | · | · | ·
COc1ccc(Cn2c(N)c(C#N)c3nc4ccccc4nc32)cc1OC | 5.13* | -9.3 | · | · | -0.938 | 0.235 | 11232* | 1656 | 3512*
COc1ccc(NC(=O)Nc2c(C)n(C)n(-c3ccccc3)c2=O)cc1 | -0.107 | · | 16.0 | -5.2 | 0.0922 | -0.514 | · | · | ·
COc1ccc(S(=O)(=O)Cc2ccc(C(=O)NCc3cccs3)o2)cc1 | -0.861 | 28.0 | -0.5 | 8.5 | -0.0242 | 0.46 | · | · | ·
O=C(Cn1nnc(-c2cccc(C(F)(F)F)c2)n1)NC1CCCC1 | -0.639 | · | 11.9 | 6.2 | 0.0785 | -0.18 | · | · | ·
Cc1cc(Nc2ccc(C)c(Br)c2)n2nc(C)nc2n1 | 2.82* | · | -3.0 | -1.2 | 1.1 | -0.996 | 7632 | 1564 | 2644
CCS(=O)(=O)CCSc1nc2c(cc1C#N)CCCC2 | 5.48* | -5.7 | 7.8 | 4.4 | 0.193 | 0.895 | 19348* | 1760 | 3564*
CCOC(=O)/C(C#N)=C/C1=C(N2CCCC2)CC(C)(CC)OC1 (stereo unspecified) | · | 2.6 | · | · | · | · | · | · | ·
Cc1ccc(CNc2oc(-c3cccs3)nc2C#N)cc1 | 18.3* | -67.5 | -7.2 | -3.8 | -0.0654 | 1.57 | 22592* | 1632 | 5144*
O=C(CCC(=O)Nc1nnc(C2CCCCC2)s1)NCc1cccs1 | 3.83* | · | 15.5 | -0.4 | -0.394 | -0.0232 | 5740 | 1656 | 2568
C=CCn1c(SCc2nc(N)nc(N3CCCCC3)n2)nnc1-c1ccco1 | 0.435 | 37.8 | -3.4 | -2.4 | -0.19 | 0.102 | · | · | ·
O=S(=O)(c1cccc(-c2nnc(SCc3ccc(Cl)cc3)o2)c1)N1CCCCC1 | · | -37.5 | 11.5 | -5.5 | 1 | -0.238 | · | · | ·
Nc1nc(-c2ccc(Cl)cc2)cc(C(F)(F)F)n1 | 19.2* | -26.5 | 24.1 | 0.2 | 0.862 | -0.168 | 19568* | 1592 | 3456*
CCCc1cc(Nc2cccc(OCC)c2)n2ncnc2n1 | 3.2* | · | 7.5 | 0.4 | 0.221 | 1.28 | 11224* | 1788 | 3284*
Cc1ccc(S(=O)(=O)NC2=NCN(Cc3ccccc3)CN2)cc1 | · | 19.7 | 6.5 | -9.7 | -0.434 | 0.0442 | · | · | ·
Cc1cc(C)n2c3c(c(C#N)c2n1)CCCC3 | 2.94* | -28.8 | 11.5 | 0.0 | 0.594 | 1.05 | 9512* | 1860 | 3232
SMILES | D1 mod | Htt clearance | HEK293 NFkB inh | Jurkat viability | M1 ag | M1 antagonist | D1 mod confirm | D1 no dopamine | Isoprot counter
CCOc1ccccc1NC(=O)CN(C)S(=O)(=O)c1cccc2nsnc12 | 4.72* | · | 4.8 | -4.5 | 0.298 | 0.202 | 6432* | 1328 | 3040
COc1cc(S(=O)(=O)N2CCOCC2)ccc1NC(=O)CSc1nnc(N)s1 | 4.83* | · | 9.9 | 2.0 | 0.0438 | -0.022 | 5392 | · | 2376
CS(=O)(=O)c1nc(-c2cccs2)cc(C(F)(F)F)n1 | 0.233 | -31.5 | 16.6 | · | 0.521 | -0.0702 | · | · | ·
CCNc1nc(C)c2cc(Br)c(=O)n(CC)c2n1 | 14.8* | · | 32.2 | 5.7 | 1.77 | -0.461 | 24012* | 1832 | 6200*
c1ccc(-n2c(-c3ccncc3)nnc2-c2ccco2)cc1 | 0.0551 | 60.2 | 6.9 | -0.2 | 0.374 | 0.0956 | · | · | ·
O=C(Cc1cccs1)Nc1ccccc1C(=O)O | -1.2 | 41.3 | 2.2 | -4.8 | 0.304 | 0.665 | · | · | ·
C=CCN(CC=C)S(=O)(=O)c1ccc2nsnc2c1 | 2.28 | · | 20.3 | 6.5 | 0.865 | -0.033 | · | · | ·
CCOc1cc(C2NC(=O)NC(O)(C(F)(F)F)C2C(=O)c2ccc(OC)cc2)ccc1O (stereo unspecified) | 0.0159 | · | 0.8 | -10.7 | 0.00713 | -0.392 | · | · | ·
CCCCNC(=O)c1cnc2n(c1=O)CCS2 | · | -52.9 | 7.3 | -7.8 | 0.261 | -0.0185 | · | · | ·
CCCCC(CC)C(=O)NCCCN1CCN(CCCNC(=O)C(CC)CCCC)CC1 (stereo unspecified) | -0.776 | · | 14.4 | -10.3 | 1.92 | -0.0926 | · | · | ·
CCCCCn1c(N)c(C#N)c2nc3ccccc3nc21 | 5.02* | -32.1 | 11.8 | -1.1 | 0.558 | -0.413 | 13676* | 1656 | 3028
N#Cc1cc2c(nc1SCC(=O)N1CCCCC1)CCCCC2 | 3.84* | -76.3 | 5.2 | 5.5 | 0 | -0.592 | 10608* | · | 3136*
O=c1cc(-c2ccccc2)c2c([nH]1)CCCC2 | 5.25* | · | 20.9 | 8.0 | 0.814 | 0.513 | 7876* | 1792 | 2596
CCc1nc(NCC2CCCO2)c2oc3ccccc3c2n1 (stereo unspecified) | 6.05* | -26.8 | 4.4 | -1.4 | -0.307 | -0.0926 | 12724* | · | 3456*
COc1cccc(C2CC(c3cccc(Br)c3)n3nc(N)nc3N2)c1 (stereo unspecified) | 9.32* | · | 3.2 | 1.1 | 0.179 | 0.0235 | 12600* | 1776 | 4148*
CCn1c(Sc2nc(C)nc3scc(-c4cccs4)c23)n[nH]c1=O | 8.1* | -1.4 | 20.4 | 13.6 | 2.31 | -0.159 | 15492* | 1856 | 3552*
